Measured values taken from ChEMBL document CHEMBL2086345, “Metabotropic glutamate receptor 5 negative allosteric modulators as novel tools for in vivo investigation” (ACS Med Chem Lett, 2012).
Active and inactive are the calls of the source. The rule behind the calls is not given here.

How the values were obtained:
[1] = biological target: T1, Metabotropic glutamate receptor 5 (Rattus norvegicus, UniProt P31424); experiment: Displacement of [3H]MPEP from mGluR5 in Sprague-Dawley rat brain membrane after 60 mins by liquid scintillation counting; type: cell membranes
T1 sequence (P31424 whole entry): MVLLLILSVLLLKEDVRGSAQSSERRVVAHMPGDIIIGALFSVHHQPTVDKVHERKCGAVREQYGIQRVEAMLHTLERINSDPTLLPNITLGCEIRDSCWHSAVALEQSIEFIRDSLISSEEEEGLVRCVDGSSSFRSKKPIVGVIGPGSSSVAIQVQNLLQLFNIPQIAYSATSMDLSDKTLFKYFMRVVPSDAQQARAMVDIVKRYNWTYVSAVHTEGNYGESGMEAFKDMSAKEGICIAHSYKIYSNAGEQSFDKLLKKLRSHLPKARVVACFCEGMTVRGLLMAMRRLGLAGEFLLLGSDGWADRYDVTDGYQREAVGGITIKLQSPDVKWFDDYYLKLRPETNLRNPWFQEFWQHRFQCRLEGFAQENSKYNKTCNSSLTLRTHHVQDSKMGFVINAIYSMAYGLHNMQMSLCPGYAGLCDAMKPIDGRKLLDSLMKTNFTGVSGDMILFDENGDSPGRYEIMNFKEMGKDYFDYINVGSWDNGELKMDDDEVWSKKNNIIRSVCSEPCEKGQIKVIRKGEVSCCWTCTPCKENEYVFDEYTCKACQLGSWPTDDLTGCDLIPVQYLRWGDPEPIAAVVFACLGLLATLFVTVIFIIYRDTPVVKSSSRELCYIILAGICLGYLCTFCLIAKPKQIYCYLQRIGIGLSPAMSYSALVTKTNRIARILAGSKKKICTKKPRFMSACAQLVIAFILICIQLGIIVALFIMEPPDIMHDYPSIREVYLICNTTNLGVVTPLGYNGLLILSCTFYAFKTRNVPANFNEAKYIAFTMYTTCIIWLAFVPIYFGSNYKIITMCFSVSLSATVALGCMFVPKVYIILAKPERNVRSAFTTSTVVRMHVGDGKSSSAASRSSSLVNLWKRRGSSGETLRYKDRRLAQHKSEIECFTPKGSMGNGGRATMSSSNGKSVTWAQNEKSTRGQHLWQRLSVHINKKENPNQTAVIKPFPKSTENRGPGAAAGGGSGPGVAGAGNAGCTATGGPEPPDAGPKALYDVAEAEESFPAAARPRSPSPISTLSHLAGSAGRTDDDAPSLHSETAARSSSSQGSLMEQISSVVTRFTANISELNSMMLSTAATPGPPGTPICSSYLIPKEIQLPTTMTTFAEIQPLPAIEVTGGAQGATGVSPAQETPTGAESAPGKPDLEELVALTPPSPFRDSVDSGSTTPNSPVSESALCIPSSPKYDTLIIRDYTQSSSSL

[2] = biological target: T1, Metabotropic glutamate receptor 5; experiment: Inverse agonist activity at rat mGluR5 expressed in HEK293A cells coexpressing Gqalpha assessed as inhibition of basal D-myo-inositol 1 production by ELISA
Mus musculus [3] = experiment: Anxiolytic activity in Swiss Webster mouse assessed as increase in time spent in the centre region at 0.1 to 0.3 mg/kg, ip administered as single dose 15 mins prior to testing by open-field test; type: functional, organism-based
Outline: (§1)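 Open-field test in mice. Drugs were suspended in 2% ethanol/10% Tween 80/water (MTEP in saline) and given ip 15 min before testing. Locomotor activity and time in the center region were recorded. n = 10–12 per dose, means ± SEM. Each dose was compared with its within-group vehicle cohort by one-way ANOVA with Bonferroni post hoc test.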

Mus musculus [4] = experiment: Anxiolytic activity in ip dosed Swiss Webster mouse assessed as increase in number of compartment transitions administered as single dose 15 mins prior to testing by light-dark box test; type: functional, organism-based
Outline: (§2)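 Light–dark box test in mice. Drugs were given ip 15 min pretest in a 2% ethanol, 10% Tween 80 and water suspension (MTEP in saline). Read-outs were the proportion of time in the light compartment and the number of light–dark transitions. n = 10–12 per dose, means ± SEM. One-way ANOVA with Bonferroni test against the within-group vehicle cohort.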

Mus musculus [5] = experiment: Anxiolytic activity in ip dosed Swiss Webster mouse assessed as increase in time spent in light compartment administered as single dose 15 mins prior to testing by light-dark box test; type: functional, organism-based; outline: as §2
Mus musculus [6] = experiment: Anxiolytic activity in Swiss Webster mouse assessed as increase in locomotor activity at 3 mg/kg, ip administered as single dose 15 mins prior to testing by open-field test; type: functional, organism-based; parameters: dose 3 mg/kg; outline: as §1
Mus musculus [7] = experiment: Anxiolytic activity in ip dosed Swiss Webster mouse assessed as increase in time spent in the centre region administered as single dose 15 mins prior to testing by open-field test; type: functional, organism-based; outline: as §1
Mus musculus [8] = experiment: Anxiolytic activity in Swiss Webster mouse assessed as increase in time spent in light compartment at 0.1 to 0.3 mg/kg, ip administered as single dose 15 mins prior to testing by light-dark box test; type: functional, organism-based; outline: as §2
Mus musculus [9] = experiment: Anxiolytic activity in ip dosed Swiss Webster mouse assessed as increase in locomotor activity administered as single dose 15 mins prior to testing by open-field test; type: functional, organism-based; outline: as §1
[10] = biological target: Metabotropic glutamate receptor 5 (Rattus norvegicus) (UniProt P31424); experiment: Ratio of MPEP Ki to compound Ki for mGluR5 in Sprague-Dawley rat brain membrane; type: cell membranes
Chain of Metabotropic glutamate receptor 5 (Rattus norvegicus) (P31424 21-1203 limits assumed): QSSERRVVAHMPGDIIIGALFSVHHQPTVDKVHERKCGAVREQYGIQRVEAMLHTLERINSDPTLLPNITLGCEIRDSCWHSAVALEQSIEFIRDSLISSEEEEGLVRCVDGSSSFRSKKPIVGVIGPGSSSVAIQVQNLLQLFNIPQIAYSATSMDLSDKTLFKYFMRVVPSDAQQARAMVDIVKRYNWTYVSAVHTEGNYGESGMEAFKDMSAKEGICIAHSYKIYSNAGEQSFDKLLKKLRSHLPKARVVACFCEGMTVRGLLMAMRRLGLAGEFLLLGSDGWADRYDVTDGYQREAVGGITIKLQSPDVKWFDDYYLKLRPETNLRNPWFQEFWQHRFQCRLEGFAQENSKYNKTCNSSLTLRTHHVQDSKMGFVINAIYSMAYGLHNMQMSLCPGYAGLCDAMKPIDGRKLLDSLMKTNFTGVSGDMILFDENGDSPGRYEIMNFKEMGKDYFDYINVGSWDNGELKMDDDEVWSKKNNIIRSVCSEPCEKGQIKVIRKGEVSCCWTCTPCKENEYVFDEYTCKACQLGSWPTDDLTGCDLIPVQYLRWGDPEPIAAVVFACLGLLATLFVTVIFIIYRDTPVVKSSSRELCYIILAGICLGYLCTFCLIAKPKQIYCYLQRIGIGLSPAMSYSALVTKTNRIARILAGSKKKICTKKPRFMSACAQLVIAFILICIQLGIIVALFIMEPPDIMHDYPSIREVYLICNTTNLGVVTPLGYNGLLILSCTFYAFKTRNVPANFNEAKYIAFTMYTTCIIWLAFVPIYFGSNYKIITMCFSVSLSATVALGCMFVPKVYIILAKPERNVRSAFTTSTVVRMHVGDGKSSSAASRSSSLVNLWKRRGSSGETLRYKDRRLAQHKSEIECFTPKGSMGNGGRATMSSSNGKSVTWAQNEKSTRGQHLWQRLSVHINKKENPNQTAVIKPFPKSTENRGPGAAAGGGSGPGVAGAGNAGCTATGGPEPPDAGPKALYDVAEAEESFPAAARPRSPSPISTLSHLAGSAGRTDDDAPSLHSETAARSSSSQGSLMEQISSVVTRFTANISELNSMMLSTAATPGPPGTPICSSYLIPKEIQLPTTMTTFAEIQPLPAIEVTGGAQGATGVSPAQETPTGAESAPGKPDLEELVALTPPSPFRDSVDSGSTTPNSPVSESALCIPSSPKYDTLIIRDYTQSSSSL

[11] = biological target: Metabotropic glutamate receptor 5 (Rattus norvegicus) (UniProt P31424); experiment: Inverse agonist activity at rat mGluR5 expressed in HEK293A cells coexpressing Gqalpha assessed as inhibition of quisqualic-induced D-myo-inositol 1 production by ELISA; type: functional, cell-based; details: HEK293-A
Outline: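 IP₃ production was gauged indirectly by IP-One ELISA for IP₁ accumulation. Dose–response curves were run without agonist and in the presence of 1 μM quisqualic acid.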

Mus musculus [12] = experiment: Anxiolytic activity in Swiss Webster mouse assessed as increase in time spent in light compartment at 3 mg/kg, ip administered as single dose 15 mins prior to testing by light-dark box test; type: functional, organism-based; parameters: dose 3 mg/kg; outline: as §2
Mus musculus [13] = experiment: Anxiolytic activity in Swiss Webster mouse assessed as increase in number of compartment transitions at 3 mg/kg, ip administered as single dose 15 mins prior to testing by light-dark box test; type: functional, organism-based; parameters: dose 3 mg/kg; outline: as §2
Mus musculus [14] = experiment: Anxiolytic activity in Swiss Webster mouse assessed as increase in locomotor activity at 0.1 to 0.3 mg/kg, ip administered as single dose 15 mins prior to testing by open-field test; type: functional, organism-based; outline: as §1
Mus musculus [15] = experiment: Anxiolytic activity in Swiss Webster mouse assessed as increase in number of compartment transitions at 0.1 to 0.3 mg/kg, ip administered as single dose 15 mins prior to testing by light-dark box test; type: functional, organism-based; outline: as §2
Mus musculus [16] = experiment: Anxiolytic activity in Swiss Webster mouse assessed as increase in time spent in the centre region at 3 mg/kg, ip administered as single dose 15 mins prior to testing by open-field test; type: functional, organism-based; parameters: dose 3 mg/kg; outline: as §1
Mus musculus [17] = experiment: Anxiolytic activity in Swiss Webster mouse assessed as increase in time spent in the centre region at 0.3 mg/kg, ip administered as single dose 15 mins prior to testing by open-field test; type: functional, organism-based; parameters: dose 0.3 mg/kg; outline: as §1
Mus musculus [18] = experiment: Anxiolytic activity in Swiss Webster mouse assessed as increase in locomotor activity at 0.3 mg/kg, ip administered as single dose 15 mins prior to testing by open-field test; type: functional, organism-based; parameters: dose 0.3 mg/kg; outline: as §1
Mus musculus [19] = experiment: Anxiolytic activity in Swiss Webster mouse assessed as increase in number of compartment transitions at 0.3 mg/kg, ip administered as single dose 15 mins prior to testing by light-dark box test; type: functional, organism-based; parameters: dose 0.3 mg/kg; outline: as §2
Mus musculus [20] = experiment: Anxiolytic activity in Swiss Webster mouse assessed as increase in time spent in light compartment at 0.3 mg/kg, ip administered as single dose 15 mins prior to testing by light-dark box test; type: functional, organism-based; parameters: dose 0.3 mg/kg; outline: as §2
Mus musculus [21] = experiment: Anxiolytic activity in Swiss Webster mouse assessed as increase in time spent in light compartment at 30 mg/kg, ip administered as single dose 15 mins prior to testing by light-dark box test; type: functional, organism-based; parameters: dose 30 mg/kg; outline: as §2
Mus musculus [22] = experiment: Anxiolytic activity in Swiss Webster mouse assessed as increase in locomotor activity at 3 to 30 mg/kg, ip administered as single dose 15 mins prior to testing by open-field test; type: functional, organism-based; outline: as §1
Mus musculus [23] = experiment: Anxiolytic activity in Swiss Webster mouse assessed as increase in time spent in the centre region at 3 to 30 mg/kg, ip administered as single dose 15 mins prior to testing by open-field test; type: functional, organism-based; outline: as §1
Mus musculus [24] = experiment: Anxiolytic activity in Swiss Webster mouse assessed as increase in number of compartment transitions at 3 to 30 mg/kg, ip administered as single dose 15 mins prior to testing by light-dark box test; type: functional, organism-based; outline: as §2
Mus musculus [25] = experiment: Anxiolytic activity in Swiss Webster mouse assessed as increase in locomotor activity at 30 mg/kg, ip administered as single dose 15 mins prior to testing by open-field test; type: functional, organism-based; parameters: dose 30 mg/kg; outline: as §1
Mus musculus [26] = experiment: Anxiolytic activity in Swiss Webster mouse assessed as increase in time spent in light compartment at 3 to 30 mg/kg, ip administered as single dose 15 mins prior to testing by light-dark box test; type: functional, organism-based; outline: as §2
Mus musculus [27] = experiment: Anxiolytic activity in Swiss Webster mouse assessed as increase in time spent in the centre region at 30 mg/kg, ip administered as single dose 15 mins prior to testing by open-field test; type: functional, organism-based; parameters: dose 30 mg/kg; outline: as §1
Mus musculus [28] = experiment: Anxiolytic activity in Swiss Webster mouse assessed as increase in number of compartment transitions at 30 mg/kg, ip administered as single dose 15 mins prior to testing by light-dark box test; type: functional, organism-based; parameters: dose 30 mg/kg; outline: as §2
Mus musculus [29] = experiment: Anxiolytic activity in Swiss Webster mouse assessed as increase in number of compartment transitions at 10 mg/kg, ip administered as single dose 15 mins prior to testing by light-dark box test; type: functional, organism-based; parameters: dose 10 mg/kg; outline: as §2
Mus musculus [30] = experiment: Anxiolytic activity in Swiss Webster mouse assessed as increase in locomotor activity at 10 mg/kg, ip administered as single dose 15 mins prior to testing by open-field test; type: functional, organism-based; parameters: dose 10 mg/kg; outline: as §1
Mus musculus [31] = experiment: Anxiolytic activity in Swiss Webster mouse assessed as increase in time spent in light compartment at 10 mg/kg, ip administered as single dose 15 mins prior to testing by light-dark box test; type: functional, organism-based; parameters: dose 10 mg/kg; outline: as §2
Mus musculus [32] = experiment: Anxiolytic activity in Swiss Webster mouse assessed as increase in time spent in the centre region at 10 mg/kg, ip administered as single dose 15 mins prior to testing by open-field test; type: functional, organism-based; parameters: dose 10 mg/kg; outline: as §1

N#Cc1cncc(C#Cc2cccc(C#N)n2)c1
Ki [1]: 52 nM
IC50 [2]: 500 nM

N#Cc1cncc(C#Cc2cccc(CO)n2)c1
Ki [1]: > 10000 nM

CC(=O)c1cccc(C#Cc2cccc(C#N)c2)n1
Ki [1]: 114 nM
IC50 [2]: 300 nM

CCCCc1cccc(C#Cc2cccc(C#N)c2)n1
Ki [1]: 45 nM
IC50 [2]: 700 nM

Cc1cccc(C#Cc2cccc(C#N)c2)n1
Ki [1]: 1.04 nM
IC50 [2]: 13 nM

N#Cc1cccc(C#Cc2cccc(C(N)=O)c2)n1
Ki [1]: > 10000 nM

COc1cccc(C#Cc2cccc(C#N)c2)n1
Ki [1]: 200 nM
IC50 [2]: 300 nM

N#Cc1cccc(C#Cc2cccc(CO)n2)c1
Ki [1]: 37 nM
IC50 [2]: 30 nM

N#Cc1cccc(C#Cc2cccc(F)n2)c1
Ki [1]: 150 nM
IC50 [2]: 210 nM

N#Cc1cc(F)cc(C#Cc2cccc(F)n2)c1
Ki [1]: 41 nM
IC50 [2]: 80 nM

N#Cc1cc(F)cc(C#Cc2cccc(C#N)n2)c1
Activity (Mus musculus [3]): Active
Ki [1]: 2.7 nM
Activity (Mus musculus [4]): Dose-dependent effect
Activity (Mus musculus [5]): Dose-dependent effect
Activity (Mus musculus [6]): inactive
Activity (Mus musculus [7]): Dose-dependent effect
Activity (Mus musculus [8]): Active
Activity (Mus musculus [9]): Dose-dependent effect
Ratio Ki [10]: 6
inhibition [11]: Dose-dependent effect
IC50 [2]: 9 nM
Activity (Mus musculus [12]): inactive
Activity (Mus musculus [13]): inactive
Activity (Mus musculus [14]): Active
Activity (Mus musculus [15]): Active
Activity (Mus musculus [16]): inactive

CCc1cccc(C#Cc2cccc(C#N)c2)n1
Ki [1]: 3.4 nM
IC50 [2]: 80 nM

Cc1cccc(C#Cc2cc(F)cc(C#N)c2)n1
Ki [1]: 0.67 nM
Activity (Mus musculus [4]): Dose-dependent effect
Activity (Mus musculus [17]): Active
Activity (Mus musculus [5]): Dose-dependent effect
Activity (Mus musculus [18]): Active
Activity (Mus musculus [6]): Active
Activity (Mus musculus [7]): Dose-dependent effect
Activity (Mus musculus [9]): Dose-dependent effect
Ratio Ki [10]: 24
inhibition [11]: Dose-dependent effect
Activity (Mus musculus [19]): Active
Activity (Mus musculus [20]): Active
IC50 [2]: 2.4 nM
Activity (Mus musculus [12]): inactive
Activity (Mus musculus [13]): inactive
Activity (Mus musculus [16]): inactive

N#Cc1cccc(C#Cc2cccc(C#N)n2)c1
Ki [1]: 8.2 nM
IC50 [2]: 20 nM

CC(=O)c1cccc(C#Cc2cc(F)cc(C#N)c2)n1
Ki [1]: 64 nM
IC50 [2]: 240 nM

N#Cc1cc(F)cc(C#Cc2cccc(CO)n2)c1
Ki [1]: 7.5 nM
IC50 [2]: 50 nM

N#Cc1cccc(C#Cc2cc(F)cc(C(N)=O)c2)n1
Ki [1]: > 10000 nM

COc1cccc(C#Cc2cc(F)cc(C#N)c2)n1
Ki [1]: 40 nM
IC50 [2]: 400 nM

Cc1cccc(C#Cc2ccccc2)n1
Activity (Mus musculus [21]): inactive
Activity (Mus musculus [4]): Dose-dependent effect
Activity (Mus musculus [5]): Dose-dependent effect
Activity (Mus musculus [22]): Active
Activity (Mus musculus [23]): Active
Activity (Mus musculus [24]): Active
Activity (Mus musculus [25]): Active
Activity (Mus musculus [7]): Dose-dependent effect
Activity (Mus musculus [9]): Dose-dependent effect
inhibition [11]: Dose-dependent effect
Activity (Mus musculus [26]): Active
Activity (Mus musculus [27]): inactive
Activity (Mus musculus [28]): inactive

COc1cccc(C#Cc2cncc(C#N)c2)n1
Ki [1]: 55 nM
IC50 [2]: 200 nM

COc1cc(C#N)cc(C#Cc2cccc(C)n2)c1
Ki [1]: 1.29 nM
IC50 [2]: 3.4 nM

Cc1nc(C#Cc2cccnc2)cs1
Activity (Mus musculus [29]): Active
Activity (Mus musculus [30]): Active
Activity (Mus musculus [4]): Dose-dependent effect
Activity (Mus musculus [31]): Active
Activity (Mus musculus [5]): Dose-dependent effect
Activity (Mus musculus [7]): Dose-dependent effect
Activity (Mus musculus [9]): Dose-dependent effect
inhibition [11]: Dose-dependent effect
Activity (Mus musculus [32]): Active
